Hits are enriched below; roughly 1.6% of the tested compounds scored in any of these assays.
VLA-4 inh: inhibition in human VLA-4 binding assay, primary screen, VLA-4 allosteric modulator project, MLPCN library, flow cytometry, VLA-4 expressing cells. inhibition, % (about 7 µM as worked out from the volumes in the protocol). Integrin alpha-4 (Homo sapiens), P13612. hit rate 0.2% among 330,000. ligand binding flow cytometry; in the data active means inhibition above about 50%
PG9 Ab binder: binders of HIV-1 gp120 antibody PG9, primary screen, biochemical, TR-FRET; HIV-1 gp120 / PG9 antibody interaction; hit rate 0.43% among 360,000; TR-FRET gp120-PG9 antibody binding; inhibition, % at 6.7 µM; in the data active means inhibition above about 8.5%
NR2E3 ag-1: inhibitors of NR2E3-RetCOR corepressor binding, primary screen, NR2E3 agonist project, biochemical, TR-FRET, GST-NR2E3, biotin-RetCOR; Photoreceptor-specific nuclear receptor (Homo sapiens), Q9Y5X4; 1536-well; hit rate 0.12% among 320,000; inhibition of corepressor binding, % at 4.78 µM;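 active means percent inhibition above the cutoff of mean plus 3 SD of all tested compounds, set per screening campaign, cut at about 20% in these data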
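Material – GST-tagged NR2E3 plus biotinylated RetCOR corepressor · Quantity – NR2E3 fusion 1.35 nM · Times – 5 h incubation at 4 °C · Medium – pH 7.5 Tris-based buffer · Technique – TR-FRET, Eu(K)-anti-GST donor, streptavidin-D2 acceptor, ex 340, em 617/671 nm · Benchmarks – high control biotin, low control 0.6% DMSO · Format – 1536-well plates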
NR2E3 ag-2: NR2E3 agonists in two-hybrid cells, primary screen, cell-based, luminescence, CHO-S, Gal4-NCOR/VP16-NR2E3 | Photoreceptor-specific nuclear receptor (Homo sapiens), Q9Y5X4 | inhibition of corepressor binding, % at 3.98 µM | hit rate 0.35% among 360,000 | AID 602229, 2012 | luciferase;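 active means inhibition above the mean of all tested compounds plus 3 SD, cut at about 70% in these data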;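 further: higher means lower luciferase signal from less NR2E3 corepressor binding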
NR1D1 modulator: modulators of Rev-erb alpha DNA binding, primary screen, biochemical, FITC-DNA, fluorescence polarization, uHTS | activity, % at 10 µM | Rev-erbα–FITC-DNA binding, 90 min | AID 1259318, 2017 | Nuclear receptor subfamily 1 group D member 1 (Homo sapiens), P20393 | hit rate 0.79% among 370,000;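 active means activity above about 14%, limit read from the data; passing the limit was not always enough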
NR2E3 agonist cf: NR2E3 agonists, confirmation, biochemical, TR-FRET | activation (reported as inhibition), % at 3.98 µM | cell-free NR2E3 corepressor release, 5 h | shares compounds with NR2E3 ag-1 | hit rate 39% among 360; in the data active means activation above about 20%
PPARg-NCOR2 ag: agonists of PPARg-NCOR2 corepressor interaction, counter-screen for NR2E3 agonist project, biochemical, TR-FRET; shares compounds with NR2E3 ag-1; TR-FRET PPARg-NCOR2 coregulator interaction; inhibition, % at 3.98 µM; hit rate 45% among 360; AID 504787, 2011; in the data active means inhibition above about 20%
VLA-4 mod pick: retest of VLA-4 allosteric modulators, confirmation, cell-based, cherry-picked plates, U937, HUTS-21 LIBS antibody. inhibition, % at 6.7 µM. shares compounds with VLA-4 inh. U937 cells, HUTS-21 LIBS mAb binding, flow cytometry; LDV ligand present at threefold Kd. hit rate 2% among 1,300; in the data active means inhibition above about 40%
PG9 binder conf: binders of anti-gp120 antibody PG9, confirmation, biochemical, TR-FRET. shares compounds with PG9 Ab binder. TR-FRET PG9 antibody binding. inhibition, % at 6.7 µM. hit rate 90% among 1,500. AID 651571, 2012; in the data active means inhibition above about 9%
PGV04 counter: binders of control antibody PGV04, counter-screen for PG9 antibody binder project, biochemical, TR-FRET, distinct HIV envelope site | TR-FRET PGV04 antibody-gp120 binding | hit rate 95% among 1,500 | inhibition, % at 6.7 µM | AID 651604, 2012 | shares compounds with PG9 Ab binder; in the data active means inhibition above about 9.5%
NR1D1 mod conf: modulators of Rev-erb alpha DNA binding, confirmation, biochemical, FITC-DNA, fluorescence polarization, single point; shares compounds with NR1D1 modulator; 90 min; activation, % at 25 µM; hit rate 61% among 3,000; AID 1259319, 2017;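 active means activation at or above a set limit, or at least 3 SD above the negative control mean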
Of the large screens only hits and unclear results are named; the others gave an inactive call (follow-up assays come after a bar, where shown).

CSc1ccc(C=Nn2c(-c3cc(C)[nH]n3)n[nH]c2=S)cc1	none (no result: VLA-4 inh, PG9 Ab binder, NR2E3 ag-1, NR2E3 ag-2)
CCN(CC)c1ccc(/C=c2/sc3nnc(-c4ccccc4C)n3c2=O)cc1	none
CSc1nc2nc(-c3ccccc3)cc(=O)n2[nH]1	VLA-4 inh 93 | VLA-4 mod pick inactive
CCC(=O)c1cn(CC(=O)Nc2ccccc2F)c2ccccc12	none | VLA-4 mod pick inactive
COc1cccc(NC(=S)Nc2cc(C)cc(C)n2)c1	NR2E3 ag-1 31, NR1D1 modulator 31 | NR2E3 agonist cf 30 | PPARg-NCOR2 ag 39 | NR1D1 mod conf inactive
COc1ccc(-n2c(COc3ccc(Cl)cc3)nnc2SCC(=O)Nc2ccc3c(c2)OCO3)cc1	none (no result: VLA-4 inh, PG9 Ab binder, NR2E3 ag-1, NR2E3 ag-2)
COC(=O)c1c(C)[nH]c(C(=O)C(C)OC(=O)c2ccco2)c1C (centres undefined)	none | VLA-4 mod pick inactive
Cc1cc2c(cc1C)C(c1ccccc1OC(C)C)CC(=O)N2 (centres undefined)	none | VLA-4 mod pick inactive
O=C1OC(c2ccc(F)cc2)=N/C1=C\C=C/c1ccccc1	none | VLA-4 mod pick inactive
Cn1cc(C(=O)N/N=C/C=C/c2ccccc2)ccc1=O	none | VLA-4 mod pick inactive
Cn1cc(CNC(=O)c2cc(-c3ccc(Br)cc3)nc3ccccc23)cn1	none
O=c1[nH]c(=O)n(C2C[C@@H](O)[C@@H](CO)O2)cc1F (some centres undefined)	none (no result: VLA-4 inh, PG9 Ab binder, NR2E3 ag-1, NR2E3 ag-2)
COc1ccc(NC(=O)CSc2nc(N)c(NC(=O)c3cccs3)c(=O)[nH]2)cc1	none
CN(C)c1ccc(NC(=S)Nc2ccc3c(c2)c(=O)n(C)n3-c2ccc(C(C)(C)C)cc2)cc1	none (no result: VLA-4 inh, NR2E3 ag-1)
C=CCN(CC=C)C(=S)NC(=O)c1ccc(OC)cc1	VLA-4 inh 52 | VLA-4 mod pick inactive
O=C(COC(=O)c1ccccc1)NC1CCCCCC1	none (no result: NR2E3 ag-1) | VLA-4 mod pick inactive
CN(C)c1cccc(C(=O)OCC(=O)N(C)c2ccccc2)c1	none | VLA-4 mod pick inactive
COC(=O)c1c(C)[nH]c(C(=O)C(C)OC(=O)C2CC2)c1C (centres undefined)	none | VLA-4 mod pick inactive
COc1cc(C)nc(-n2nc(C)cc2OC)n1	none | VLA-4 mod pick inactive
CCCC1CC(C(=O)NC(C(C)Cl)C2OC(SC)C(O)C(O)C2O)N(C)C1 (centres undefined)	none
COc1ccc(C(C)=O)cc1COC(=O)CNC(=O)c1cc(C)cc(C)c1	VLA-4 inh 53 | VLA-4 mod pick inactive
CCOC(=O)c1c(NC(=O)C2c3ccccc3Oc3ccccc32)sc(C(=O)N(CC)CC)c1C	none (no result: PG9 Ab binder, NR1D1 modulator) | VLA-4 mod pick inactive
CCc1nc2ccc(C(=O)Nc3ccc4c(c3)OCC(=O)N4)cn2c1N(C)Cc1nccn1C	none (no result: VLA-4 inh, NR2E3 ag-1)
CC(=O)S[C@@H]1CC2=CC(=O)CC[C@]2(C)[C@H]2CC[C@@]3(C)[C@@H](CC[C@@]34CCC(=O)O4)C12 (some centres undefined)	none (no result: VLA-4 inh, PG9 Ab binder, NR2E3 ag-1, NR2E3 ag-2)
O=S(=O)(c1ccccc1)N1CCCc2nc(-c3ccc(F)cc3)ccc21	none (no result: VLA-4 inh, NR2E3 ag-1, NR2E3 ag-2)
CCC(=O)c1cn(CC(=O)Nc2ccc(OC)cc2)c2ccccc12	VLA-4 inh 57 | VLA-4 mod pick inactive
COC(=O)c1cn(CC(=O)Nc2ccccc2C)c2ccccc12	none | VLA-4 mod pick inactive
CC(C)Oc1ccccc1C1CC(=O)Nc2cc3c(cc21)OCO3 (centres undefined)	VLA-4 inh 57 | VLA-4 mod pick 42
COc1ccc(CC(=O)OCc2cc3cccc(C)c3[nH]c2=O)cc1	none (no result: PG9 Ab binder)
COc1ccc(Nc2nc(N)c(C(=O)c3ccc(OC)cc3)s2)cc1	none
Cc1ccc(O)c(-c2cc(C(=O)Nc3ccc(S(=O)(=O)Nc4nccc(C)n4)cc3)[nH]n2)c1	none
COC(=O)[C@]12C[C@H](CC(=O)N3CCOCC3)C(=O)N(Cc3ccccc3)C1=C[C@H](C(C)C)O[C@@H]2C1CC1	none (no result: VLA-4 inh, NR2E3 ag-1, NR2E3 ag-2)
CCOC(=O)c1sc(NC(=O)c2ccco2)nc1-c1ccccc1	PG9 Ab binder 10, NR2E3 ag-1 20, NR1D1 modulator 46 | NR2E3 agonist cf inactive | PPARg-NCOR2 ag 25 | PG9 binder conf 30 | PGV04 counter 57 | NR1D1 mod conf 25
COC(=O)c1sc(NC(=O)CSc2nc3cccnc3n2C2CCCCC2)nc1C	none
C[C@]12C=CC(=O)C=C1CCC1C2[C@@H](O)C[C@@]2(C)C1CC[C@]2(O)C(=O)COP(=O)(O)O (some centres undefined)	none (no result: VLA-4 inh, PG9 Ab binder, NR2E3 ag-1, NR2E3 ag-2)
COc1cccc(-c2cc(C(F)(F)F)n3ncc(C(=O)NCC4CCCO4)c3n2)c1 (centres undefined)	none
O=C(Nc1ccc2oc(-c3ccccc3)nc2c1)c1ccncc1	none
CCc1ccc(C2C3=C(CC(C)(C)CC3=O)Nc3c2c(=O)[nH]c2nc(C)nn32)cc1 (centres undefined)	VLA-4 inh 57 | VLA-4 mod pick inactive
O=c1c2ccccc2nc2n1CCc1c-2[nH]c2ccccc12	VLA-4 inh 51 | VLA-4 mod pick inactive
Cc1ccc(C)c(OCCC(=O)NCCc2ccc(S(N)(=O)=O)cc2)c1	none
COC(=O)[C@]12C[C@H](CC(=O)N3CCC(c4ccccc4)CC3)C(=O)N(Cc3ccccc3)C1=C[C@H](COCc1ccccc1)O[C@@H]2C	none (no result: VLA-4 inh, PG9 Ab binder, NR2E3 ag-1, NR2E3 ag-2)
CCOc1ccc(S(=O)(=O)Nc2cc(OC)ccc2OC)cc1	VLA-4 inh 53 | VLA-4 mod pick 56
COc1ccc(C(=O)NCc2cccnc2)cc1C(=O)NCc1cccnc1	VLA-4 inh 56 | VLA-4 mod pick inactive
CC(C(=O)NCC1CCCCC1)N1CCN(S(=O)(=O)/C=C/c2ccccc2)CC1 (centres undefined)	none | VLA-4 mod pick inactive
C=C1CC[C@H](O)C/C1=C/C=C1\CCC[C@]2(C)C([C@H](C)/C=C/[C@H](C)C(C)C)CC[C@@H]12 (some centres undefined)	none (no result: VLA-4 inh, PG9 Ab binder, NR2E3 ag-1, NR2E3 ag-2)
